Measured values reported in ChEMBL document CHEMBL2169742, “Design, synthesis, and biological evaluation of novel transrepression-selective liver X receptor (LXR) ligands with 5,11-dihydro-5-methyl-11-methylene-6H-dibenz[b,e]azepin-6-one skeleton” (J Med Chem, 2012).
pIC50: −log10 of the molar value. The source made the active and inactive calls. No cut-off for these calls is given here.

Assays:
[1] = target: T1, Peroxisome proliferator-activated receptor gamma (Homo sapiens) (UniProt P37231); experiment: Agonist activity at human Gal4-fused PPARgamma assessed as luciferase activity at 10 uM by reporter gene assay relative to control; assay type: functional
T1 sequence (whole entry): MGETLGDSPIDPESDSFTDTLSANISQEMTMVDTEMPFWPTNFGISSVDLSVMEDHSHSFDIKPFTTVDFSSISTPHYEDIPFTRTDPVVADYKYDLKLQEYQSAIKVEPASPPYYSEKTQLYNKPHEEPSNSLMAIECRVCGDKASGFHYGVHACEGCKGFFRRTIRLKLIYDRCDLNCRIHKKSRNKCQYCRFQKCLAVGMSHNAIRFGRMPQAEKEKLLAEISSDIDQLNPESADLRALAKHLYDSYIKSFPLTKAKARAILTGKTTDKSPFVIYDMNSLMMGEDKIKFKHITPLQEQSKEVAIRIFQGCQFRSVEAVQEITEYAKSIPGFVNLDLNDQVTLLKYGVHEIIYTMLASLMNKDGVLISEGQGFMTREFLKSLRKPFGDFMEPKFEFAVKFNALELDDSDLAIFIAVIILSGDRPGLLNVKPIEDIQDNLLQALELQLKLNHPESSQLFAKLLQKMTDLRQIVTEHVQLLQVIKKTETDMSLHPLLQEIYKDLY

[2] = target: T2, Retinoic acid receptor RXR-alpha (Homo sapiens) (UniProt P19793); experiment: Antagonist activity at human Gal4-fused RXRalpha assessed as inhibition of SR11215-induced luciferase activity at 0.1 to 10 uM by reporter gene assay; assay type: functional
T2 sequence (whole entry): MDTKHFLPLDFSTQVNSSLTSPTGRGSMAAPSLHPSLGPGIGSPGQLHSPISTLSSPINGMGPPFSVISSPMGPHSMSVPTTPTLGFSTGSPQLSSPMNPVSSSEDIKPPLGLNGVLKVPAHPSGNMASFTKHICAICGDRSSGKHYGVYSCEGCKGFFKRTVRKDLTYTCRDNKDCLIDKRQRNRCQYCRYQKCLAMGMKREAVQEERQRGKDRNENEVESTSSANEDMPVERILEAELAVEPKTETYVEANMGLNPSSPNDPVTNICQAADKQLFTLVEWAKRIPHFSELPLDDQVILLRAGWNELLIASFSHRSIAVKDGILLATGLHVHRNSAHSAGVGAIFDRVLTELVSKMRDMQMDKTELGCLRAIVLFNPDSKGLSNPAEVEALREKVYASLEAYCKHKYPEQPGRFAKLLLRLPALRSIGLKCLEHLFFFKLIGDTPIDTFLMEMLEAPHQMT

[3] = target: T2, Retinoic acid receptor RXR-alpha (Homo sapiens); experiment: Agonist activity at human Gal4-fused RXRalpha assessed as luciferase activity at 0.1 to 10 uM by reporter gene assay; assay type: functional
[4] = tested on: Peritoneal macrophage cell; experiment: Inhibition of LPS-induced IL-6 mRNA expression in LXRalpha-deficient C57BL/6J mouse peritoneal macrophages at 10 uM incubated for 6 hrs prior to LPS-challenge measured after 18 hrs by RT-PCR analysis; assay type: functional, cell-based
How it was run: (§1)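 Thioglycollate-elicited peritoneal macrophages (wild-type C57BL/6J or LXRα-null, 8–10 weeks) were plated at 4 × 10⁶/well and pretreated with compound 6 h before LPS 100 ng/mL. Cells were harvested after 18 h. il-6 and il-1β mRNA were measured by real-time quantitative PCR, normalized to GAPDH.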

[5] = Transrepressional activity at LXR in C57BL/6J mouse peritoneal macrophages assessed as inhibition of LPS-induced IL-6 mRNA expression at 10 uM incubated for 6 hr prior to LPS-challenge measured after 18 hrs by RT-PCR analysis; how it was run: as §1
[6] = target: T3, Oxysterols receptor LXR-alpha (Homo sapiens, UniProt Q13133); experiment: Transactivational agonist activity at human LXRalpha transfected in HEK293 cells coexpressing CMX-Gal4N-SRC1 assessed as SRC1 recruitment at 10 uM after 16 hrs by mammalian two-hybrid assay; assay type: cell-based; conditions: hek293, 16 h
T3 sequence (Q13133 whole entry): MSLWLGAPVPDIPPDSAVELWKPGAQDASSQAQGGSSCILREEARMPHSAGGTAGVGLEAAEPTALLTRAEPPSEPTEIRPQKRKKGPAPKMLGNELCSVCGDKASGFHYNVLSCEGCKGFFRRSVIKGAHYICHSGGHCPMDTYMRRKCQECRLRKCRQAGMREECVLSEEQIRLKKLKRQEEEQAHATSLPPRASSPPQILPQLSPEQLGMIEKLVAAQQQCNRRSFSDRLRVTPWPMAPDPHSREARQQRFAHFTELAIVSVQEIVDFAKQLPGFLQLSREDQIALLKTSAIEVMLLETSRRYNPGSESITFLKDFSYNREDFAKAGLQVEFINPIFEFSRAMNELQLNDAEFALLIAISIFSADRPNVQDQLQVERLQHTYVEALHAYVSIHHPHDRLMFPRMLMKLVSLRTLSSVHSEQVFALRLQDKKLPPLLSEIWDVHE
How it was run: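 Mammalian two-hybrid in HEK293 cells by calcium phosphate cotransfection: CMX-VP16N-hLXRα, Gal4N-fused SRC1, DRIP205, NCoR or SMRT (15 ng), tk-MH100×4-luc (50 ng) and CMX-β-gal (10 ng). Compound or DMSO added 8 h after transfection for 16 h. Luciferase was normalized to β-galactosidase, in triplicate.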

[7] = target: T4, Oxysterols receptor LXR-beta (Homo sapiens, UniProt P55055); experiment: Transactivational antagonist activity at human LXRbeta transfected in HEK293 cells expressing CMX-Gal4N assessed as inhibition of T1317-induced luciferase activity after 16 hrs by reporter gene assay; assay type: functional, cell-based
T4 sequence (P55055 whole entry): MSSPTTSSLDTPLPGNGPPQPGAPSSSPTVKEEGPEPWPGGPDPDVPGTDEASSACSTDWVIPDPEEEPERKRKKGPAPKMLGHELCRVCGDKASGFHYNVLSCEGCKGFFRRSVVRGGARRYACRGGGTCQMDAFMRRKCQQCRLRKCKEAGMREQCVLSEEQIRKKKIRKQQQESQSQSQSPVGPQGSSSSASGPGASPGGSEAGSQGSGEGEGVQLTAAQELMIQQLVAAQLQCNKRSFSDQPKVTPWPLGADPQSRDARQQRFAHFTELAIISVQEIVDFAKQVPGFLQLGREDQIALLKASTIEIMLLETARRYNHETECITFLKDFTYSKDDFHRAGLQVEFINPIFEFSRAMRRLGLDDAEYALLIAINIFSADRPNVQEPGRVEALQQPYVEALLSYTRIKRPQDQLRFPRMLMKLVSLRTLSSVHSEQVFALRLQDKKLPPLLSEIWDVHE

Q: What does the source list for `C=C1c2ccccc2C(=O)N(C)c2ccc(CC)cc21`?
A: Activity [1]: 20%; inhibition [2]: inactive; Activity [3]: inactive; inhibition [4]: inactive; inhibition [5]: Active; Activity [6]: Non-toxic; pIC50 [7]: < 4.52
